Source: PubChem BioAssay (several laboratories)
Hits are enriched below; roughly 2.5% of the tested compounds scored in any of these assays.
TRPC4 agonist = TRPC4 (mouse) channel activation; HEK293 TRPC4beta/mu-opioid, Fluo4 calcium fluorescence; stronger effect = higher value; B-score at 10 µM; hit rate 0.49% among 310,000; AID 2237;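 active = B-score above 5 SD of library B-scores, and initial fluorescence ratio not above library mean plus 5 SD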;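 note: positive B-score marks a calcium rise read as TRPC4 activation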
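System: HEK293 cells stably co-expressing mouse TRPC4beta and mu-opioid receptor; Schedule: Fluo4 dye loading 45 min at room temperature, 110 s recording; Detection: Fluo4 fluorescence, kinetic; Evaluation: B-scored integrated calcium fluorescence ratio; Controls: buffer (low) and maximal DAMGO (high).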
Platelet DG rel = platelet dense granule release activity. inhibition, %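 (compounds screened at 7.5 µM in platelet-rich plasma)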. AID 1663. human platelet-rich plasma, SFLLRN dense granule ATP release, luminescence. hit rate 0.22% among 300,000;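 active = mean replicate score, as percent of positive control, at or above 50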
TRPC4 PAM = allosterically enhances the mouse TRPC4 cation channel | B-score at 10 µM | Q9QUQ5 | hit rate 0.42% among 310,000 | AID 2227 | HEK293 TRPC4beta/mu-opioid, DAMGO EC20, Fluo-4 Ca2+ flux; stronger effect = higher value;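 active = B-score of calcium response area above 5 SD of library B-scores, with initial fluorescence ratio within 5 SD of library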;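 note: B-score of integrated fluorescence ratio over time as area under calcium response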
TRPC6 inh = blocks the mouse TRPC6 cation channel; HEK293-TRPC6, membrane potential dye, ACh-evoked depolarization; stronger effect = lower value; Q61143; AID 2553; hit rate 1.1% among 310,000; B-score at 10 µM;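 active = B-score under library mean minus 3 SD, initial fluorescence not abnormally high, positive integrated signal ratio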;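 note: B-score derived from integrated fluorescence ratio over the kinetic read; more negative B-score means stronger inhibition of depolarization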
Target sequence (Q61143 whole entry, looked up): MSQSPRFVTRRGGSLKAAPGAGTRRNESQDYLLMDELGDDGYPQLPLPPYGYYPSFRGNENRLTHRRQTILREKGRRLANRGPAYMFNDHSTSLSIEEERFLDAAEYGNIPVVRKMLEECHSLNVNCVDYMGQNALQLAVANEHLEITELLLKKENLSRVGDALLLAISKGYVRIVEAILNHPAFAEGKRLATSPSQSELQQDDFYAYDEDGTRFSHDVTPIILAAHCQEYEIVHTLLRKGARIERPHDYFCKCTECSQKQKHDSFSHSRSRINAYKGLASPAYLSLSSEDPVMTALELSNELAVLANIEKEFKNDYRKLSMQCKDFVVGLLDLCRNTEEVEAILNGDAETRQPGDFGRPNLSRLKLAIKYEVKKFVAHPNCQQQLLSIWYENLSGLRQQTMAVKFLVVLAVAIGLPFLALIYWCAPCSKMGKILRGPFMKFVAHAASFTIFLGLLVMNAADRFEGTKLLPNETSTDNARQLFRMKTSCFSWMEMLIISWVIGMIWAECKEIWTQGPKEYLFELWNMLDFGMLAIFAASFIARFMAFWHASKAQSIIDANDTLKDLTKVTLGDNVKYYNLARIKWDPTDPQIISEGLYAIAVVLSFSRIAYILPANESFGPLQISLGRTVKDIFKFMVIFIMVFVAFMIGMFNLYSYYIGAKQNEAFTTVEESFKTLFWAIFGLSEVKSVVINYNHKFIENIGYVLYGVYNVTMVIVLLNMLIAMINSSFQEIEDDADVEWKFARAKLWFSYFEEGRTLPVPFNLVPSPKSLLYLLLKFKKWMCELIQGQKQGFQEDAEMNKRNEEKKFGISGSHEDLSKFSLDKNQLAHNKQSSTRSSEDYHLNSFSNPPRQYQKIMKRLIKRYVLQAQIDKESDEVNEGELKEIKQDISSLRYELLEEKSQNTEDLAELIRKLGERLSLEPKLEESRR
TRPC4 block = TRPC4 (mouse) channel inhibition; AID 2247; hit rate 0.39% among 300,000; Q9QUQ5; HEK293 TRPC4beta/mu-opioid, DAMGO-evoked Fluo4 calcium flux; stronger effect = lower value; B-score at 10 µM;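 active = B-score over 3 SD under the library average, no early fluorescence shift, positive overall ratio signal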
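test system = HEK293 cells with stable TRPC4beta plus mu-opioid receptor expression | detection = Fluo4 Ca2+ flux fluorescence | read-out = integrated fluorescence ratio relative to baseline, converted to per-well B score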
TRPC6 act = activates the mouse TRPC6 cation channel; Q61143; HEK293-TRPC6 membrane potential dye fluorescence; stronger effect = higher value; B-score at 10 µM; hit rate 0.13% among 310,000; AID 2550;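 active = B-score of the integrated fluorescence ratio above library mean plus 3 SD, and starting fluorescence ratio within library mean plus 5 SD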;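 note: higher score means more depolarization so channel activation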
TRPC4 spec 2 = mouse TRPC4 off-target activity of TRPC6 inhibitors, second screen. AID 2776. hit rate 42% among 920. shares compounds with TRPC6 inh. inhibition, % at 10 µM. HEK293 TRPC4/MOR, membrane potential dye fluorescence; channel activated by saturating DAMGO dose;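 active = compounds whose fluorescence signal differed from control wells by over 3 SD, either direction, in both duplicate plates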
TRPC4 spec = mouse TRPC4 off-target activity of TRPC6 inhibitors | HEK293 TRPC4/mu-opioid, membrane potential fluorescence | hit rate 61% among 920 | activity change, negative = inhibition, % at 10 µM | shares compounds with TRPC6 inh;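 active = rise or fall in signal beyond 3 SD of buffer-only wells in both replicate plates, either sign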;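 note: integrated kinetic ratio of fluorescence range over baseline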
HEK293 MPD ctr 2-1 = second check of TRPC6 inhibitor effects in parental HEK293 cells. shares compounds with TRPC6 inh. parental HEK293 membrane potential dye fluorescence; maximal acetylcholine challenge after compound addition. signal change vs control, % at 10 µM. hit rate 31% among 920. AID 2779;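 active = membrane potential signal moving either way by over 3 SD of the maximum-effect control, in both duplicate plates, meaning non-specific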
HEK293 MPD ctr-1 = parental HEK293 nonspecific activity of TRPC6 inhibitors | parental HEK293 membrane potential dye fluorescence | shares compounds with TRPC6 inh | AID 2780 | membrane potential signal change, % at 10 µM | hit rate 60% among 920;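 active = membrane potential signal shifting up or down by more than 3 SD of buffer-only wells, on both duplicate plates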
HEK293 MPD ctr-2 = parental HEK293 nonspecific activity of TRPC6 modulators; membrane potential signal change, % at 10 µM; shares compounds with TRPC6 inh; membrane potential dye fluorescence; hit rate 51% among 2,400; AID 488924;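 active = membrane potential signal moves up or down beyond 5 SD from buffer-only wells, on both duplicate plates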
HEK293 MPD ctr 2-2 = second counter-screen for TRPC6 modulators: effect in parental HEK293 cells. membrane potential dye fluorescence; after compound, maximal acetylcholine stimulation. hit rate 14% among 2,400. AID 488926. inhibition, % at 10 µM. shares compounds with TRPC6 inh;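 active = membrane potential signal drops by more than 5 SD from the mean control signal, in both duplicate plates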;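 note: plate controls were acetylcholine ECmax control wells for no effect and buffer only wells for full effect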
TRPC4 ctr mod = selectivity of TRPC6 modulators against mouse TRPC4. shares compounds with TRPC6 inh. HEK293 TRPC4/mu-opioid, membrane potential fluorescence. percent change from control (negative = decrease, positive = increase), % at 10 µM. hit rate 69% among 2,400;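 active = membrane potential signal moved up or down beyond 5 SD of buffer control wells, in both duplicate plates, actives on both sides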;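 note: plate controls were assay buffer wells for no effect and DAMGO maximal-effect wells for full effect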
TRPC4/MOR inh 2 = second selectivity test of TRPC6 modulators against mouse TRPC4; AID 488928; hit rate 55% among 2,400; shares compounds with TRPC6 inh; inhibition, % at 10 µM; HEK293 TRPC4/mu-opioid, membrane potential dye fluorescence; stimulated with maximal-effect DAMGO;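 active = drop in membrane potential signal beyond 5 SD of the control wells in both duplicate plates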;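 note: TRPC4 counter screen for TRPC6 hits run under conditions tuned for TRPC6 not TRPC4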
TRPC6 inh conf = mouse TRPC6 inhibitor confirmation | shares compounds with TRPC6 inh | inhibition, % at 10 µM | AID 488960 | hit rate 43% among 3,300 | HEK293-TRPC6, membrane potential dye, ACh-evoked depolarization;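 active = fluorescence ratio falls more than 5 SD below the full-stimulation control mean, in both duplicate runs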;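 note: integrated fluorescence ratio of peak minus minimum over baseline after agonist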
TRPC6 act confirm = mouse TRPC6 activator confirmation | activation, % at 10 µM | hit rate 11% among 2,800 | HEK293-TRPC6 membrane potential dye fluorescence, FDSS | AID 488961 | shares compounds with TRPC6 inh;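 active = ratio signal rise beyond 5 SD above unstimulated control wells' mean, seen in both duplicate runs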;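 note: plate controls were buffer EC0 wells for no effect and acetylcholine ECmax response for full effect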
Starred values were filed as active, the others as inactive; i = inactive; · = no result shown.

SMILES | TRPC4 agonist | Platelet DG rel | TRPC4 PAM | TRPC6 inh | TRPC4 block | TRPC6 act | TRPC4 spec 2 | TRPC4 spec | HEK293 MPD ctr 2-1 | HEK293 MPD ctr-1 | HEK293 MPD ctr-2 | HEK293 MPD ctr 2-2 | TRPC4 ctr mod | TRPC4/MOR inh 2 | TRPC6 inh conf | TRPC6 act confirm
CN(C)S(=O)(=O)c1ccc(C(=O)NCC(=O)N/N=C/c2ccccc2Cl)cc1 | i | -1 | i | i | i | i | · | · | · | · | · | · | · | · | · | ·
CCOc1ccc(C(=O)NC(Cc2ccccc2)C(=O)OC)cc1 (stereo unspecified) | i | -5 | i | i | i | i | · | · | · | · | · | · | · | · | · | ·
N#C/C(=N\Nc1cccc([N+](=O)[O-])c1)C(=O)c1ccc(Br)cc1 | i | 2 | i | -7.3* | -6* | i | 53%* | i | i | -156%* | · | · | · | · | 79%* | i
OCCOCCn1c(-c2ccccc2)nc(=S)c2c1CCCC2 | i | 4 | i | -7.7* | i | i | · | · | · | · | -322%* | 86%* | -52%* | 53%* | 60%* | i
CCOCCN1CCN(C2c3ccccc3CSc3ccccc32)CC1 (stereo unspecified) | i | 21 | i | -8.3* | i | i | 72%* | 18%* | i | 9.5%* | · | · | · | · | i | ·
CN(C)S(=O)(=O)N1CCN(C(=O)c2ccccc2Cl)CC1 | i | -5 | i | -5* | i | i | · | · | · | · | i | i | i | i | i | i
CCOC(=O)N1CCC(N2Cc3cccc(C(=O)Nc4cccc(F)c4)c3C2=O)CC1 | i | -7 | i | -9.2* | i | i | i | i | -12%* | i | · | · | · | · | 90%* | i
CN1CCN(c2ccc([N+](=O)[O-])cc2C(=O)Nc2ccccc2)CC1 | i | -1 | i | -5.3* | i | i | · | · | · | · | i | i | i | i | i | i
CCN(CCNC(=O)C1CCN(S(=O)(=O)c2cccc3nsnc23)CC1)c1ccccc1 | i | -1 | i | i | i | i | · | · | · | · | · | · | · | · | · | ·
NCCCCCc1nnc(SCc2ccc(Cl)c(Cl)c2)o1 | i | -7 | i | -6.2* | i | i | · | · | · | · | i | i | i | 66%* | 60%* | i
CN(C)CCCN1c2ccccc2Sc2ccc(C(F)(F)F)cc21 | i | 1 | i | -7.2* | i | i | 70%* | 1.5%* | i | i | · | · | · | · | i | i
O=C(O)c1ccc(NC(=O)c2cn(-c3ccccc3)nc2-c2cccc(Cl)c2)cc1 | i | -1 | i | i | i | i | · | · | · | · | · | · | · | · | · | ·
